Assay results as given in ChEMBL document CHEMBL3870305, “Synthesis, biological evaluation and molecular modeling studies of imidazo[1,2-a]pyridines derivatives as protein kinase inhibitors” (Eur J Med Chem, 2016).
Activity calls are given as the source filed them. The rule behind the calls is not given here.

Assays:
CLK1 (Mus musculus) [1] = assay: Inhibition of CLK1 (unknown origin)
[2] = molecular target: DYRK1A (Rattus norvegicus); assay: Inhibition of DYRK1A (unknown origin)
[3] = molecular target: Glycogen synthase kinase-3 alpha/beta (Sus scrofa); assay: Inhibition of GSK-3 alpha/beta (unknown origin)
[4] = molecular target: Casein kinase I delta/epsilon (Sus scrofa); assay: Inhibition of CK1 delta/epsilon (unknown origin)
CLK1 (Mus musculus) [5] = assay: Inhibition of CLK1 (unknown origin) at 10 uM in presence of gamma[33P]ATP relative to control
[6] = tested on: DYRK1A (Rattus norvegicus); assay: Inhibition of DYRK1A (unknown origin) at 10 uM in presence of gamma[33P]ATP relative to control
[7] = molecular target: Dual specificity protein kinase CLK1 (Mus musculus) (UniProt P22518); assay: Competitive inhibition of full length recombinant mouse CLK1 expressed in bacteria using GRSRSRSRSRSR peptide as substrate in presence of varying levels of ATP by double-reciprocal method
Dual specificity protein kinase CLK1 (Mus musculus), sequence (P22518 whole entry, looked up): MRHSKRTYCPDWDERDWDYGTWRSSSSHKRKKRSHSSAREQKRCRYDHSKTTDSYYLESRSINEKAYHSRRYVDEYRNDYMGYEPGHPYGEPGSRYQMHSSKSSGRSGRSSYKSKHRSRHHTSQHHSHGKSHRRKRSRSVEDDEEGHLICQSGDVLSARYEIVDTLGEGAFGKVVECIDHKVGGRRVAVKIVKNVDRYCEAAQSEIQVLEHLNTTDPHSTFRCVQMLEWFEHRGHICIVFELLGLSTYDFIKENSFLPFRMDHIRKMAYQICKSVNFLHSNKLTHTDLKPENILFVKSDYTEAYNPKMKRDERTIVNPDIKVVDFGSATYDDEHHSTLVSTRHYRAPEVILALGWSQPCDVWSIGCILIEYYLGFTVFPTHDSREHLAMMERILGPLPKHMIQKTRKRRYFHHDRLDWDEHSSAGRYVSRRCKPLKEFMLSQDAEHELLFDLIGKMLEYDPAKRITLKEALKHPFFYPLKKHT

[8] = molecular target: Cyclin-dependent kinase 1/cyclin B1 (Homo sapiens) (UniProt P06493+P14635); assay: Inhibition of full length recombinant human CDK1/CyclinB1 expressed in baculovirus infected Sf9 insect cells at 10 uM using histone H1 as substrate in presence of gamma[33P]ATP
Cyclin-dependent kinase 1/cyclin B1 (Homo sapiens), sequence (P06493 whole entry, looked up): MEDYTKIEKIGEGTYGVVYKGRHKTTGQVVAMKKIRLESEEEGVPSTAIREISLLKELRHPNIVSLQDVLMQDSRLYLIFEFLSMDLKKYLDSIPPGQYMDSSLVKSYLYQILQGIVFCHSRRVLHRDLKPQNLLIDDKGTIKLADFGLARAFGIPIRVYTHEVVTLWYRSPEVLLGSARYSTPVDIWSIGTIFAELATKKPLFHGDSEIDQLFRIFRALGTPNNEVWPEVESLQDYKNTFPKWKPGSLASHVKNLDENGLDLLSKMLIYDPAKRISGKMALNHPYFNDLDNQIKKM
Cyclin-dependent kinase 1/cyclin B1 (Homo sapiens), sequence (P14635 whole entry, looked up): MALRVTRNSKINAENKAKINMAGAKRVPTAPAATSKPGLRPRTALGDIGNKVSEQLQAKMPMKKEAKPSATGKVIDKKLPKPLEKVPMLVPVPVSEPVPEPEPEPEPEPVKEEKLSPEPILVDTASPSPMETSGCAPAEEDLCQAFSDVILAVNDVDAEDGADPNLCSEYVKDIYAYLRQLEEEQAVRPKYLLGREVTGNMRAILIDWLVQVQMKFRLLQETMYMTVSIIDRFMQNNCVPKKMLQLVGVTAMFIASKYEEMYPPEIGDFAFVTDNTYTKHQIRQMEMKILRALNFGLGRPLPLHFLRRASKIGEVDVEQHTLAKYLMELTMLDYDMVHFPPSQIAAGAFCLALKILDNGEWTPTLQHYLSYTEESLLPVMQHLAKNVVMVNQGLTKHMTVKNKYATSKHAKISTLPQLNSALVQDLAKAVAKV
Outline: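 Buffer G (40 mM Tris pH 7.5, 20 mM MgCl2, 0.1 mg/ml BSA) with 0.8 µg/µl histone H1 and 15 µM [γ-33P]ATP. Compound tested at 10 µM; activity as % of the no-inhibitor control; n = 2, mean ± range.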

[9] = molecular target: CDK2/Cyclin A2 (Homo sapiens) (UniProt P24941+P20248); assay: Inhibition of full length human CDK2/CyclinA at 10 uM using histone H1 as substrate in presence of gamma[33P]ATP; format: protein-complex assay
[10] = molecular target: CDK9/cyclin T1 (Homo sapiens) (UniProt O60563+P50750); assay: Inhibition of full length recombinant human CDK9/CyclinT expressed in baculovirus infected Sf9 insect cells at 10 uM using YSPTSPSYSPTSPSYSPTSPSKKKK as substrate in presence of gamma[33P]ATP
[11] = molecular target: Cyclin-dependent kinase 5/CDK5 activator 1 (Homo sapiens) (UniProt Q00535+Q15078); assay: Inhibition of full length recombinant human CDK5/p25 expressed in bacteria at 10 uM using histone H1 as substrate in presence of gamma[33P]ATP
Cyclin-dependent kinase 5/CDK5 activator 1 (Homo sapiens), sequence (Q00535 whole entry): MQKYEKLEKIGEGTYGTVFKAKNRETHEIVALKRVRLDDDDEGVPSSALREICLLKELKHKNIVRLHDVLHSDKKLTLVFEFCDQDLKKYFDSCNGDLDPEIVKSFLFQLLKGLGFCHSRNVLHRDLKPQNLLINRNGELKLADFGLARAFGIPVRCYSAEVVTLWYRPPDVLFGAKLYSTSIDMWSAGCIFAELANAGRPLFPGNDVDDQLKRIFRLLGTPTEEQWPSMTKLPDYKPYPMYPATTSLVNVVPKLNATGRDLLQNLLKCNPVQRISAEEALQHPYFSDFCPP
Cyclin-dependent kinase 5/CDK5 activator 1 (Homo sapiens), sequence (Q15078 99-307 partner limits assumed): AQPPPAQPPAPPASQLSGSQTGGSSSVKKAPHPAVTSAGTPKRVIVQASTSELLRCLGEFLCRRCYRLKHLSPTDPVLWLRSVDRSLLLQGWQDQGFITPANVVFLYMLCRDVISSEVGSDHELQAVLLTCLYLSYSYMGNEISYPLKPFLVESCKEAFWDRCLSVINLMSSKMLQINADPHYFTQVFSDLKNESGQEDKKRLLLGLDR
Outline: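 Buffer B (25 mM MOPS pH 7, β-glycerophosphate, p-nitrophenyl-phosphate, EGTA, 15 mM MgCl2, DTT, orthovanadate) with 0.8 µg/µl histone H1 and 15 µM [γ-33P]ATP. Compound tested at 10 µM; activity as % of the no-inhibitor control; n = 2, mean ± range.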

SMILES	IC50 (CLK1 (Mus musculus) [1]) [µM]	IC50 [2] [µM]	IC50 [3] [µM]	IC50 [4] [µM]	inhibition (CLK1 (Mus musculus) [5]) [%]	inhibition [6] [%]	inhibition [7]	inhibition [8]	inhibition [9]	inhibition [10]	inhibition [11]
NC(=O)c1cc(-c2cn3cc(-c4ccc([N+](=O)[O-])cc4)ccc3n2)ccc1O	> 10	> 10	> 10	> 10							
NC(=O)c1cc(-c2cn3ccccc3n2)ccc1O	1	4	> 10	> 10	> 50	> 50					
COc1cccc(-c2cn3cc(Cl)ccc3n2)c1	> 10	> 10	> 10	> 10							
COc1cc(-c2cn3cc(Cl)ccc3n2)cc(OC)c1OC	> 10	> 10	> 10	> 10							
Oc1ccc(-c2cn3cc(Cl)ccc3n2)cc1	> 10	> 10	> 10	> 10							
NC(=O)c1cc(-c2cn3cc(Cl)ccc3n2)ccc1O								Active	Active	Active	Active
COc1cc(OC)cc(-c2cn3cc(Cl)ccc3n2)c1	> 10	> 10	> 10	> 10							

The next lines start with the values.

IC50 (CLK1 (Mus musculus) [1]) [µM]	IC50 [2] [µM]	IC50 [3] [µM]	IC50 [4] [µM]	inhibition (CLK1 (Mus musculus) [5]) [%]	inhibition [6] [%]	inhibition [7]	inhibition [8]	inhibition [9]	inhibition [10]	inhibition [11]	SMILES
0.7	2.6	> 10	> 10	> 50	> 50	Active	Active	Active	Active	Active	NC(=O)c1cc(-c2cn3cc(Br)ccc3n2)ccc1O
> 10	> 10	> 10	> 10								NC(=O)c1cc(-c2cn3cc(N)ccc3n2)ccc1O
							Active	Active	Active	Active	NC(=O)c1cc(-c2cn3cc(O)ccc3n2)ccc1O
1.4	4.7	> 10	> 10	> 50	> 50						NC(=O)c1cc(-c2cn3cc(F)ccc3n2)ccc1O
